From ChEMBL document CHEMBL1221258, “Biaryl substituted hydantoin compounds as TACE inhibitors” (Bioorg Med Chem Lett, 2010)

Tests used:
[1] = target: 72 kDa type IV collagenase (Homo sapiens) (UniProt P08253); test: Inhibition of MMP2
[2] = target: T1, Interstitial collagenase (Homo sapiens) (UniProt P03956); test: Inhibition of MMP1
T1 sequence (whole entry): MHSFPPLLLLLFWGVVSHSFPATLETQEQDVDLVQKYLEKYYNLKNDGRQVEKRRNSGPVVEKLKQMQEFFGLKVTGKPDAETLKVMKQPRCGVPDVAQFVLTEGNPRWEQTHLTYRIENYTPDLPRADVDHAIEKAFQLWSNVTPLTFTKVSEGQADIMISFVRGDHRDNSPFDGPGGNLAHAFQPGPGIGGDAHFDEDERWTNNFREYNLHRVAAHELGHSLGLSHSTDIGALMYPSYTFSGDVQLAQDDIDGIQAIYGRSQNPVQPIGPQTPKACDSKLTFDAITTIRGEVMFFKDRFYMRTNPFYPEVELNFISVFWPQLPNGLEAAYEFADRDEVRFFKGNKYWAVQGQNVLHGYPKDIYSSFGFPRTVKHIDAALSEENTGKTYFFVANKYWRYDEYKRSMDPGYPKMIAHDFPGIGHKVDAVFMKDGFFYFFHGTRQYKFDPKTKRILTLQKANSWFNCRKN

Rattus norvegicus [3] = test: Half life in rat at 3 mg/kg, iv; format: ADME, organism-based; set-up: dose 3 mg/kg, route intravenous; conditions: in vivo
Method in brief: (§1)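 Rats were dosed separately at 3 mg/kg iv and 10 mg/kg po. Reported parameters were AUC (µM h), T1/2 (h), Cl (L/h/kg) and Vss (L/kg) after iv dosing, and AUC, Cmax (µM), Tmax (h) and F% after oral dosing.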

Rattus norvegicus [4] = test: Clearance in rat at 3 mg/kg, iv; format: ADME, organism-based; set-up: dose 3 mg/kg, route intravenous; conditions: in vivo; method in brief: as §1
[5] = target: Stromelysin-1 (Homo sapiens) (UniProt P08254); test: Inhibition of MMP3
Sequence of Stromelysin-1 (Homo sapiens) (P08254 100-477 limits assumed): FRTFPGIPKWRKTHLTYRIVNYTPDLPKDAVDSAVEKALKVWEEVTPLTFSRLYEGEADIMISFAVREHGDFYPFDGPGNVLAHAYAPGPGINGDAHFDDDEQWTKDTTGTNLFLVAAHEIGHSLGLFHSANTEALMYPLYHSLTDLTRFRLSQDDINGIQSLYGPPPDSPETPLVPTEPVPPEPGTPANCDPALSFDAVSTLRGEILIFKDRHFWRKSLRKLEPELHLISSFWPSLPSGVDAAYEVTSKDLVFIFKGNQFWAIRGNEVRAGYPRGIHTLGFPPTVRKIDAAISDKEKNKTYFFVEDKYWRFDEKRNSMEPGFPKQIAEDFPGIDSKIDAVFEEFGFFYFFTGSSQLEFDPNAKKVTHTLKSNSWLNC

[6] = target: Disintegrin and metalloproteinase domain-containing protein 17 (Homo sapiens, UniProt P78536); test: Inhibition of TACE assessed as inhibition of pro-TNFalpha peptide cleavage
Sequence of Disintegrin and metalloproteinase domain-containing protein 17 (P78536 whole entry, the tested form may be a part): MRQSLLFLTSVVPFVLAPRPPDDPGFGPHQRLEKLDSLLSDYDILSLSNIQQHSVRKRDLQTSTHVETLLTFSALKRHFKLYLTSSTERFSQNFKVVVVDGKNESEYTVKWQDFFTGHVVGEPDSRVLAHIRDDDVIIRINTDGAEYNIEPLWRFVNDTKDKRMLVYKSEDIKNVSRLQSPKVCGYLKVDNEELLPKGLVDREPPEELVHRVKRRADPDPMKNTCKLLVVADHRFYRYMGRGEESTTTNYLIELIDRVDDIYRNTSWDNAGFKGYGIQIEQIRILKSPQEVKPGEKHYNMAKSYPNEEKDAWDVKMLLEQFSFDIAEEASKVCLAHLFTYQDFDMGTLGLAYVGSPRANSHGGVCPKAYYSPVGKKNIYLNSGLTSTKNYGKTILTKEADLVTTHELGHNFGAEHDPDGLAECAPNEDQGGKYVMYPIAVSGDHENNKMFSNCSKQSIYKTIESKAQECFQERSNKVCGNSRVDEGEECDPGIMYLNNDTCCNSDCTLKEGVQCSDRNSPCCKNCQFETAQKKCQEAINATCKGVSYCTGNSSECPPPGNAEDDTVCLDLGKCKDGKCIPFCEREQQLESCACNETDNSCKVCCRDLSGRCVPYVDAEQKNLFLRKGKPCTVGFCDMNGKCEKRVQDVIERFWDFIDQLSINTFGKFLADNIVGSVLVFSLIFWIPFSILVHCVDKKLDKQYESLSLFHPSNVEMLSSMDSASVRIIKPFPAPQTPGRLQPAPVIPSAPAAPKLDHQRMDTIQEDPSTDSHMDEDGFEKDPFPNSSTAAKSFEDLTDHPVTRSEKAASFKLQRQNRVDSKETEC

[7] = target: T2, Matrilysin (Homo sapiens) (UniProt P09237); test: Inhibition of MMP7
T2 sequence (whole entry): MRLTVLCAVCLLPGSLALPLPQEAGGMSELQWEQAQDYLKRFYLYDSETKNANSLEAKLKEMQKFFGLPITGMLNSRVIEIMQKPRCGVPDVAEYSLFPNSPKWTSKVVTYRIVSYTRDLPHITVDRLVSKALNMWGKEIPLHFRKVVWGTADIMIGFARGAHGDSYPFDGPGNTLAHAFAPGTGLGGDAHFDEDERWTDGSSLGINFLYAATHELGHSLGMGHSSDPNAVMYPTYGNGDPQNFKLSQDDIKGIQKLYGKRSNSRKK

[8] = Cmax in rat at 10 mg/kg, po; format: ADME, organism-based; set-up: dose 10 mg/kg, route oral; conditions: in vivo; method in brief: as §1
[9] = target: T3, Disintegrin and metalloproteinase domain-containing protein 10 (Homo sapiens) (UniProt O14672); test: Inhibition of ADAM10
T3 sequence (whole entry): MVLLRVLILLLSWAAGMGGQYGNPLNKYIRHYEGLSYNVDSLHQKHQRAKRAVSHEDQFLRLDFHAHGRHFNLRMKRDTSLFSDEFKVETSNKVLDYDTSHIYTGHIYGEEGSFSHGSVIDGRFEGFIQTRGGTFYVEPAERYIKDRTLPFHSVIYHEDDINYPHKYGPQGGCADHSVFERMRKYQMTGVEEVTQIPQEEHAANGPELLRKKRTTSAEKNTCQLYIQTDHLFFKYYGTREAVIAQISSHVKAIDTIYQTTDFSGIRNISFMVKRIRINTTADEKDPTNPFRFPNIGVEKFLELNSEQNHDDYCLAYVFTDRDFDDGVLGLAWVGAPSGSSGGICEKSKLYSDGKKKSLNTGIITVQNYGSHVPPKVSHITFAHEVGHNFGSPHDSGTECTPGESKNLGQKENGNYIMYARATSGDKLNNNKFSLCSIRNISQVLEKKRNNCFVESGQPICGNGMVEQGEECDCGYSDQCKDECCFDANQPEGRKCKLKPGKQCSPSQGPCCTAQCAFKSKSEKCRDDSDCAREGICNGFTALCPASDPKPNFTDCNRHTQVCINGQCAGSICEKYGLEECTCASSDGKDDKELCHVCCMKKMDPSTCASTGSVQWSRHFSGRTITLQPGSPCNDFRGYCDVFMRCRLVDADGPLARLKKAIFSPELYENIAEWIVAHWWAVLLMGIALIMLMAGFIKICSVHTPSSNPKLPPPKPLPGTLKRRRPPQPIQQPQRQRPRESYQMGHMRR

[10] = Tmax in rat at 10 mg/kg, po; format: ADME, organism-based; set-up: dose 10 mg/kg, route oral; conditions: in vivo; method in brief: as §1
[11] = Oral bioavailability in rat at 10 mg/kg; format: ADME, organism-based; conditions: in vivo; method in brief: as §1
[12] = target: Collagenase 3 (Homo sapiens) (UniProt P45452); test: Inhibition of MMP13
[13] = AUC in rat at 10 mg/kg, po; format: ADME, organism-based; set-up: dose 10 mg/kg, route oral; conditions: plasma
Rattus norvegicus [14] = test: Volume of distribution at steady state in rat at 3 mg/kg, iv; format: ADME, organism-based; set-up: dose 3 mg/kg, route intravenous; conditions: in vivo; method in brief: as §1
Rattus norvegicus [15] = test: AUC in rat at 3 mg/kg, iv; format: ADME, organism-based, Plasma; set-up: dose 3 mg/kg, route intravenous; conditions: in vivo
[16] = target: Matrix metalloproteinase-9 (Homo sapiens) (UniProt P14780); test: Inhibition of MMP9
Sequence of Matrix metalloproteinase-9 (Homo sapiens) (P14780 whole entry): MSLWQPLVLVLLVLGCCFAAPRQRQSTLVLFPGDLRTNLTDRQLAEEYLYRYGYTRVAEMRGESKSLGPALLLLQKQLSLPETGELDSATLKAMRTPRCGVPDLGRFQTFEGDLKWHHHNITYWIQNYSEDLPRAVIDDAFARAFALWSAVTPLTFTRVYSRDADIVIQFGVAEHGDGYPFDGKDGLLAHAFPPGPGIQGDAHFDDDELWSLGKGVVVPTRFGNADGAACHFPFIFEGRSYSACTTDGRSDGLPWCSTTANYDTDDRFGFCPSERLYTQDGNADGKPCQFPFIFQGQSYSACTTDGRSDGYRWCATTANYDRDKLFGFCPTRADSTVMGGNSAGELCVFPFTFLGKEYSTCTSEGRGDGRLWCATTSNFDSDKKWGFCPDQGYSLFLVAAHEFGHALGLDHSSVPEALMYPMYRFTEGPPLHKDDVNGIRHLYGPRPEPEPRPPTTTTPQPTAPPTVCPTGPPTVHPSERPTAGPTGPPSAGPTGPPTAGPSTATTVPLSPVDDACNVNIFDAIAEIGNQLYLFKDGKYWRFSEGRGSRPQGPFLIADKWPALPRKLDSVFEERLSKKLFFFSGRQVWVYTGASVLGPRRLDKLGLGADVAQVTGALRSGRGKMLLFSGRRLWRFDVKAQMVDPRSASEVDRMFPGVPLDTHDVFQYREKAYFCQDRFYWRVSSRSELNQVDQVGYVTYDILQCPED

[17] = target: Matrix metalloproteinase-14 (Homo sapiens) (UniProt P50281); test: Inhibition of MMP14

Sequence of 72 kDa type IV collagenase (Homo sapiens) (P08253 110-660 limits assumed): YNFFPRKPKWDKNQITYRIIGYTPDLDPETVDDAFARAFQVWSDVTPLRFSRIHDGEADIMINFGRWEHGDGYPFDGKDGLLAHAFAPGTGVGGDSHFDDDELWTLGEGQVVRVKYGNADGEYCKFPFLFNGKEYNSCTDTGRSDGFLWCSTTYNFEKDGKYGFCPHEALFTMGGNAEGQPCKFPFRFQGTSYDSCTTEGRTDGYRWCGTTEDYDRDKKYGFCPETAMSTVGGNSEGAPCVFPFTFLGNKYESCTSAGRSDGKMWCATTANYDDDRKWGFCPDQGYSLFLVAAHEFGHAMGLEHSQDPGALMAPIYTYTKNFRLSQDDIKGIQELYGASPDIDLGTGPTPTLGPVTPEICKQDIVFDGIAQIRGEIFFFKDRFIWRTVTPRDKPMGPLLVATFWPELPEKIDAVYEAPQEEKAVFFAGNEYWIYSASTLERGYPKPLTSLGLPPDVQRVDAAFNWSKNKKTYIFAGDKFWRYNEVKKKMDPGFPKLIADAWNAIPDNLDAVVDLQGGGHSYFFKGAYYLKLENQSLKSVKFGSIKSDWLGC

COc1ccc2c(c1)C(=O)N(C[C@@]1(c3ccc(-c4ccnc(C)c4)cc3)NC(=O)NC1=O)C2
INH [1]: 86 nM | INH [2]: 1740 nM | t1/2 (Rattus norvegicus [3]): 4.4 h | CL (Rattus norvegicus [4]): 91.7 mL/min/kg | INH [5]: 434 nM | Ki [6]: 0.5 nM | INH [7]: 30 µM | Cmax [8]: 3.3 µM | INH [9]: 253 nM | Tmax [10]: 1.7 h | bioavailability [11]: 19% | INH [12]: 194 nM | AUC [13]: 13 µM·h | Vdss (Rattus norvegicus [14]): 0.3 L/kg | AUC (Rattus norvegicus [15]): 21 µM·h | INH [16]: 212 nM | INH [17]: 36 nM

O=C1NC(=O)[C@](CN2Cc3ccc(F)cc3C2=O)(c2ccc(-c3ccc(=O)[nH]c3)cc2)N1
Ki [6]: 0.2 nM

COc1ccc2c(c1)C(=O)N(C[C@@]1(c3ccc(-c4cc(-c5ccccc5)no4)cc3)NC(=O)NC1=O)C2
Ki [6]: 28 nM

COc1ccc2c(c1)C(=O)N(C[C@@]1(c3ccc(-c4ccncc4)cc3)NC(=O)NC1=O)C2
Ki [6]: 0.6 nM

COC(=O)c1ccc(-c2ccc([C@]3(CN4Cc5ccc(OC)cc5C4=O)NC(=O)NC3=O)cc2)cc1
Ki [6]: 9 nM

COc1ccc2c(c1)C(=O)N(C[C@@]1(c3ccc(-c4cccc(-c5csc(C)n5)c4)cc3)NC(=O)NC1=O)C2
Ki [6]: 31 nM

COc1ccc2c(c1)C(=O)N(C[C@@]1(c3ccc(Oc4ccc5cnccc5c4)cc3)NC(=O)NC1=O)C2
Ki [6]: 8 nM

COc1ccc2c(c1)C(=O)N(C[C@@]1(c3ccc(C4(C)NC(=O)NC4=O)cc3)NC(=O)NC1=O)C2 (stereo partly drawn)
Ki [6]: 2.6 nM

COc1ccc2c(c1)C(=O)N(C[C@@]1(c3ccc(-c4ccc(C(N)=O)cc4)cc3)NC(=O)NC1=O)C2
Ki [6]: 3 nM

COc1ccc2c(c1)C(=O)N(C[C@@]1(c3ccc(-c4ccnc(N)c4)cc3)NC(=O)NC1=O)C2
Ki [6]: 1.4 nM

COc1ccc2c(c1)C(=O)N(C[C@@]1(c3ccc(-c4cncnc4)cc3)NC(=O)NC1=O)C2
Ki [6]: 0.9 nM

O=C1NC(=O)[C@](CN2Cc3ccc(F)cc3C2=O)(c2ccc(-c3ccc(F)cc3F)cc2)N1
Ki [6]: 2 nM

O=C1NC(=O)[C@](CN2Cc3ccc(F)cc3C2=O)(c2ccc(-c3ccc(C(F)(F)F)cc3)cc2)N1
Ki [6]: 18 nM

COc1ccc2c(c1)C(=O)N(C[C@@]1(c3ccc(-c4cnn(C)c4)cc3)NC(=O)NC1=O)C2
INH [1]: 24 nM | INH [2]: 718 nM | t1/2 (Rattus norvegicus [3]): 4.4 h | CL (Rattus norvegicus [4]): 55 mL/min/kg | INH [5]: 430 nM | INH [7]: > 40 µM | Cmax [8]: 4.45 µM | INH [9]: 187 nM | Tmax [10]: 2 h | bioavailability [11]: 18% | INH [12]: 202 nM | AUC [13]: 22.2 µM·h | Vdss (Rattus norvegicus [14]): 0.3 L/kg | AUC (Rattus norvegicus [15]): 36.2 µM·h | INH [16]: 122 nM | INH [17]: 19 nM

COc1ccc2c(c1)C(=O)N(C[C@@]1(c3ccc(Oc4ccncc4)cc3)NC(=O)NC1=O)C2
Ki [6]: 7 nM

COc1ccc2c(c1)C(=O)N(C[C@@]1(c3ccc(-c4cccnc4)cc3)NC(=O)NC1=O)C2
INH [2]: 655 nM | t1/2 (Rattus norvegicus [3]): 4.3 h | CL (Rattus norvegicus [4]): 103 mL/min/kg | INH [5]: 3.61 nM | INH [7]: 17.4 µM | Cmax [8]: 2.96 µM | INH [9]: 216 nM | Tmax [10]: 0.58 h | bioavailability [11]: 14.1% | INH [12]: 155 nM | AUC [13]: 9.1 µM·h | Vdss (Rattus norvegicus [14]): 0.3 L/kg | AUC (Rattus norvegicus [15]): 19 µM·h | INH [16]: 124 nM | INH [17]: 25 nM

O=C1NC(=O)[C@](CN2Cc3ccc(F)cc3C2=O)(c2ccc(-c3c[nH]c(=O)c(Cl)c3)cc2)N1
Ki [6]: 0.1 nM

COc1ccc2c(c1)C(=O)N(C[C@@]1(c3ccc(-c4nccs4)cc3)NC(=O)NC1=O)C2
Ki [6]: 0.6 nM
